Hits are enriched below; roughly 2.6% of the tested compounds scored in any of these assays.
CHO parental Ca = ATP-evoked calcium signal inhibitors, parental CHO, primary screen, counter-screen for OX1R antagonist project, cell-based, fluorescence, Fluo-8 calcium dye. parental CHO-K1, ATP-induced calcium, Fluo-8 fluorescence. inhibition, % at 5.6 µM. actives 0.63% (n = 330,000);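 active means inhibition above that plate's mean sample inhibition plus 3 SD, cut at about 26% in these data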
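Test system: parental CHO cells; detection: calcium-sensitive Fluo-8 fluorescence; evaluation: percent inhibition of calcium signal; also added: ATP as calcium-mobilizing challenge; repeats: one well per compound; control set: ATP-challenged DMSO wells low, unchallenged DMSO wells high; compound: single nominal dose of 5.6 µM per compound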
V1R ag counter = agonists of human V1a receptor, primary screen, counter-screen for OXTR agonist project, fluorescence, CHO-V1R cells; Fluo-8 calcium fluorescence, agonist mode; 0% DMSO, 100% 3 nM vasopressin; actives 0.25% (n = 320,000); activation, % at 3 µM; Vasopressin V1a receptor (Homo sapiens), P37288;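 active means activation above the mean activation of all tested compounds plus 3 SD, per screening run, cut at about 20% in these data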;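 further: signal is peak over basal fluorescence ratio across a 100 second FLIPR read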
OX1R antag-1 = antagonists of human orexin 1 receptor (OX1R) | Orexin/Hypocretin receptor type 1 (Homo sapiens), O43613 | OX1R-expressing cells, FRET antagonist read-out | inhibition, % at 6.6 µM | actives 1.8% (n = 330,000); in the data active means inhibition mostly above about 38%, no sharp cut-off; inactive means mostly below about 40%
OXTR ag = human OXTR agonists, primary screen, fluorescence, CHO-OTR cells, Fluo-8 calcium; actives 0.32% (n = 320,000); activation, % at 3 µM; AID 2435, 2010; Fluo-8 calcium fluorescence; normalized: DMSO 0%, oxytocin 100%; Oxytocin receptor (Homo sapiens), P30559;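 active means activation above the mean of all tested compounds plus 3 SD, cutoff set per screening run, cut at about 20% in these data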;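 further: peak over basal fluorescence ratio from a 100 s FLIPR kinetic read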
Target sequence (P30559 whole entry, looked up): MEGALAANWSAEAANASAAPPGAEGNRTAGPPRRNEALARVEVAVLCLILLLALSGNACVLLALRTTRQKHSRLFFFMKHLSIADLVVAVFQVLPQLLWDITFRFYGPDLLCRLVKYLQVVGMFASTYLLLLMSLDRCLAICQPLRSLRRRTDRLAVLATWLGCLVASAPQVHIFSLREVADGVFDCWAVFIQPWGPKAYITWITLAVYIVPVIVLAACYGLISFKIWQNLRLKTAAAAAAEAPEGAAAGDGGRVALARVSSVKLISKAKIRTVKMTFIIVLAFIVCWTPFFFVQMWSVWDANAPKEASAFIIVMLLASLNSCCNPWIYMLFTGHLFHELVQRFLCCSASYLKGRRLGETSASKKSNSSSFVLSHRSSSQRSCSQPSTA
OX1R antag-2 = OX1R (HCRTR1) antagonists, primary screen, fluorescence, CHO/OX1R cells, Fluo-8 calcium, orexin A | Orexin/Hypocretin receptor type 1 (Homo sapiens), O43613 | Fluo-8 calcium fluorescence | inhibition, % at 5 µM | actives 0.43% (n = 330,000) | AID 434989, 2010;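 active means inhibition above its plate's threshold, mean inhibition of all tested compounds on the plate plus 3 SD, cut at about 37% in these data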
OXTR potentiator = human OXTR potentiators, primary screen, fluorescence, CHO-OTR cells, Fluo-8 calcium | Oxytocin receptor (Homo sapiens), P30559 | Fluo-8 calcium fluorescence, potentiator mode; 0% = oxytocin EC15, 100% = EC100 | activation, % at 3 µM | actives 0.061% (n = 320,000);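 active means activation above that plate's cutoff, the mean activation of tested compounds plus 3 SD, cut at about 6.6% in these data, passing the limit was not always enough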
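Measured by – Fluo-8 calcium dye fluorescence · Test system – human OTR in CHO cells · Dosing – one concentration, 3.0 µM compound · Controls – EC15 oxytocin alone as 0%, 75 nM oxytocin as 100% · Evaluation – normalized max/min fluorescence ratio, % activation · Timing – 6 min pre-incubation, 100 s read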
Hits are given with their value; – = inactive.

SMILES	CHO parental Ca	V1R ag counter	OX1R antag-1	OXTR ag	OX1R antag-2	OXTR potentiator
CCOC(=O)COn1c(=O)c(-c2ccc(OC)cc2)[n+]([O-])c2ccccc21	–	–	45.9	–	–	–
CSc1nc(C)cc(OCCNS(=O)(=O)c2cc(C)ccc2C)n1	–	–	71	–	–	–
O=C1c2cccc3c(N4CCCCC4)ccc(c23)C(=O)N1c1ccccc1O	52	41	–	43	54	–
O=[N+]([O-])c1ccc2c(c1)nc1n2CCN(c2ccccc2)C1	–	–	–	–	–	–
CCCCc1ccc(N2C(=NC(=O)C3CCCO3)SC3CS(=O)(=O)CC32)cc1 (centres undefined)	–	–	–	–	–	–
Cc1ccc(S(=O)(=O)Nc2ccc(C(=O)N3CCCC3)cc2)cc1	–	–	–	–	–	–
COCCCN1C(=O)c2ccc(C(=O)NCc3ccco3)cc2C1=O	–	–	42	–	–	–
CC(=O)Nc1ccc(C(=O)Nc2cccc(S(=O)(=O)N(C)c3ccccc3)c2)cc1	–	–	–	–	–	–
CC1CN(C(=O)c2cccc(S(=O)(=O)N3CCN(c4ccc(F)cc4)CC3)c2)CC(C)O1 (centres undefined)	–	–	–	–	–	–
O=C(Nc1cccc(C(F)(F)F)c1)c1cc(-c2ccc(F)cc2)on1	58	–	–	–	–	–
CC1CCC2(CC1)NC(=O)N(CC(=O)c1ccc[nH]1)C2=O (centres undefined)	–	–	–	–	–	–
O=C(CNC(=O)c1ccccc1F)NCc1ccccn1	–	–	–	–	–	–
CCN1C(=O)[C@H]2[C@@H](c3ccc(C)cc3)N3C(=O)N(c4cccc(F)c4)C(=O)[C@@]3(Cc3ccc(Cl)cc3)[C@H]2C1=O	–	–	55.8	–	–	–
O=C(CCNS(=O)(=O)c1ccc(F)c(Cl)c1)NCc1ccccc1F	–	–	–	–	–	–
CCc1ccc(-c2cnc3nc[nH]c(=O)c3n2)cc1	–	–	43.5	–	–	–
CCn1c2ccccc2c2cc(CN3CCN(Cc4cc(OC)ccc4O)CC3)ccc21	–	–	50	–	–	–
COc1cccc(S(=O)(=O)NCc2ccc(C(=O)Nc3ccc(Cl)c(Cl)c3)cc2)c1	42.5	–	–	–	–	–
COc1cc(C(=O)Nc2cccc(-n3cnnn3)c2)cc(OC)c1OC	–	–	–	–	–	–
CC(C)c1ccc(S(=O)(=O)/N=C2\C=C(NS(=O)(=O)c3ccccc3)C(=O)c3ccccc32)cc1	–	–	–	–	–	–
Cc1nc2ccccn2c1-c1csc(NCc2ccco2)n1	–	–	–	–	–	–
O=C(O)c1ccc(N2C(=O)CC(SC(=NCc3ccc4c(c3)OCO4)Nc3ccccc3)C2=O)cc1 (centres undefined)	–	–	–	–	–	–
C=CCn1c(SCC)nc(O)cc1=O	–	60	–	29	–	–
CC(C)CCC(CCNCc1ccccn1)c1ccc(Cl)cc1 (centres undefined)	–	–	–	–	–	–
CCc1cc(CNC(=O)C2CCC(=O)N(Cc3cccc(F)c3)C2)on1 (centres undefined)	–	–	–	–	–	–
Cc1ccc(S(=O)(=O)N2CCCCC2C)cc1[N+](=O)[O-] (centres undefined)	–	–	–	–	–	–
SMILES	CHO parental Ca	V1R ag counter	OX1R antag-1	OXTR ag	OX1R antag-2	OXTR potentiator
CCOC(=O)Cc1csc(NC(=O)C(C)c2ccc([N+](=O)[O-])cc2)n1 (centres undefined)	–	26	–	27	–	–
CCN(C(=O)CSc1nc2ccc([N+](=O)[O-])cc2s1)C1CCS(=O)(=O)C1 (centres undefined)	–	–	68	–	–	–
Cc1ccc(-n2nc(C(=O)O)c(C)c(C#N)c2=O)cc1Cl	–	–	51	–	–	–
CC(C)NC(=S)NC(c1ccccc1)(c1ccccc1)c1ccccc1	–	–	–	–	–	–
O=C(N/N=C/c1c(O)ccc2ccccc12)c1cccnc1	–	–	–	–	–	–
O=C(Nc1nc(-c2cccs2)cs1)c1ccc(Cl)cc1	–	–	–	–	–	–
O=C(CSc1cccc2cccnc12)Nc1ccc(S(=O)(=O)N2CCOCC2)cc1	38	–	–	–	–	–
CCCCOc1ccc(N(CC(=O)NCc2ccccc2)C(=O)c2csnn2)cc1	–	–	–	–	–	–
CC(=O)/C=C1/C(=O)Nc2ccccc21	–	–	–	–	–	–
CSc1nc2ccc(NC(=O)c3cccs3)cc2s1	–	–	37	–	–	–
Cc1ccc2c(CSc3nnnn3C)cc(=O)oc2c1	–	–	62.4	–	–	–
COc1ccc(NC(=O)CCCN2C(=O)C3CC=CCC3C2=O)cc1 (centres undefined)	–	–	–	–	–	–
CCc1ccc(OCC(=O)NNC(=O)c2cc3ccccc3o2)cc1	53	–	–	–	–	–
CN(C(=O)CN1CCN(c2ccccc2F)CC1)C1CCCc2ccccc21 (centres undefined)	–	–	–	–	–	–
COc1ccc(CCC(=O)NC(C)C2CCCO2)cc1 (centres undefined)	–	–	–	–	–	–
COc1ccc2cc(CN(Cc3ccco3)Cc3nnnn3C3CCCCC3)c(=O)[nH]c2c1	–	–	–	–	–	–
NC(=O)c1ccsc1NC(=O)COC(=O)Cc1cccc2ccccc12	59	–	–	–	75	–
Cc1ccc(N2CC(NC(=O)C(=O)c3c(C)[nH]c4ccccc34)CC2=O)cc1C (centres undefined)	–	–	–	–	–	–
C=CCn1c(SCC(=O)N2CCCC2=O)nc2sc(CC)cc2c1=O	–	40	–	38	–	–
CC(C)c1ccc(N2C(=O)/C(=C/N(C)C)SC2=S)cc1	–	25	–	38	52	–
CC(=O)N1CCN(c2ccc([N+](=O)[O-])c(NCC3CCCO3)c2)CC1 (centres undefined)	–	–	78.5	–	–	–
Nc1nonc1N/N=C/c1c(O)ccc2ccccc12	–	–	–	–	50	–
